ChEMBL document CHEMBL1781878, “Novel carbamate cholinesterase inhibitors that release biologically active amines following enzyme inhibition” (Bioorg Med Chem Lett, 2009)
pIC50: −log10 of the molar value. The source made the active and inactive calls.

What was measured:
Rattus norvegicus [1] = assay: Toxicity in rat assessed as induction of seizures incidence at 5 mg/kg, po; assay type: organism-based; parameters: dose 5 mg/kg, route oral; settings: in vivo
Procedure, shortened: (§1)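 Rats dosed orally and observed for cholinergic signs (salivation, lacrimation, fasciculations, diarrhea, seizures) and overt behaviour including locomotor stimulation. MTD defined as the dose giving clear, reversible, non-life-threatening cholinergic effects.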

Rattus norvegicus [2] = assay: Toxicity in rat assessed as induction of diarrhea incidence at 5 mg/kg, po; assay type: organism-based; parameters: dose 5 mg/kg, route oral; settings: in vivo; procedure, shortened: as §1
Rattus norvegicus [3] = assay: Inhibition of total plasma cholinesterase in rat at 5 mg/kg, po measured 30 to 180 mins post dose; assay type: functional
Procedure, shortened: (§2)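 Oral dosing in saline to rats; animals sacrificed at 30, 60 and 180 min; plasma and brain processed and ChE activity read spectrophotometrically. Value is mean of the three time points; n = 4 rats per group.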

[4] = molecular target: Acetylcholinesterase (Homo sapiens) (UniProt P22303)
Chain of Acetylcholinesterase (Homo sapiens) (P22303 whole entry): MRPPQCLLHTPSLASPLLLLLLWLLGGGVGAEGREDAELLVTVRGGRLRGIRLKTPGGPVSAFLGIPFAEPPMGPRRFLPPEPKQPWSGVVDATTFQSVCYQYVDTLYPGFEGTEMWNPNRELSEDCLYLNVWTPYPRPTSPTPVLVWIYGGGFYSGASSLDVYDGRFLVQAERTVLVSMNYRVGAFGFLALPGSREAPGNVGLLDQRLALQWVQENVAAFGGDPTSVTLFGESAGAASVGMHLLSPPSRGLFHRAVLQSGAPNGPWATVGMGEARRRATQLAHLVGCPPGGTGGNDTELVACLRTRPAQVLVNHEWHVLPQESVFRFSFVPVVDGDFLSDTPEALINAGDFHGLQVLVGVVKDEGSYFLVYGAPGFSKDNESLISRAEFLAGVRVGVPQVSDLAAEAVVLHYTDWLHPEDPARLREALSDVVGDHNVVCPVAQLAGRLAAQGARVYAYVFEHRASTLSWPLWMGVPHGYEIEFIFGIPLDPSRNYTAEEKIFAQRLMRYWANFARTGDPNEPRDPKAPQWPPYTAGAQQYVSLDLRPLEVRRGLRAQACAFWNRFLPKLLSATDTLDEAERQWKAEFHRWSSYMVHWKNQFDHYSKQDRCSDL

Rattus norvegicus [5] = assay: Toxicity in rat assessed as induction of severe fasciculation, salivation and lacrimation incidence at 5 mg/kg, po; assay type: organism-based; parameters: dose 5 mg/kg, route oral; settings: in vivo; procedure, shortened: as §1
Rattus norvegicus [6] = assay: Inhibition of total brain cholinesterase activity in rat at 5 mg/kg, po measured 30 to 180 mins post dose; assay type: functional; procedure, shortened: as §2
Rattus norvegicus [7] = assay: Inhibition of total plasma cholinesterase in rat at 32 mg/kg, po measured 60 mins post dose; assay type: functional; settings: 1 h
Procedure, shortened: (§3)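 Rats given oral saline solutions of compound at the maximum tolerated or highest tested dose; sacrificed 60 min post-dose, blood collected and processed, plasma ChE activity measured spectrophotometrically (Ellman-type). n = 4 rats per group; mean reported.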

Homo sapiens = species: Homo sapiens; assay: Selectivity index, ratio of IC50 for purified human […] to IC50 for human recombinant AChE
Procedure, shortened: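 Modified Ellman assay on recombinant human AChE and human serum-purified BuChE. Enzyme and inhibitor were preincubated 30 min at 25 °C in 10 mM Tris pH 8.0, then ATCh (0.3 mM) was added with DTNB (0.33 mM final). A405 was read for 5 min and initial rates compared to control. IC50s come from Dixon plots (≥5 inhibitor concentrations), triplicate, 2–3 independent runs. Selectivity is the ratio of the two IC50s.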

Rattus norvegicus [8] = assay: Inhibition of total brain cholinesterase activity in rat at 32 mg/kg, po measured 30 to 180 mins post dose; assay type: functional
Procedure, shortened: (§4)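 Rats received oral saline solutions at the maximum tolerated or highest tested dose; after sacrifice, brain samples processed and total ChE activity determined spectrophotometrically versus control. n = 4 animals per group, mean given.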

Rattus norvegicus [9] = assay: Toxicity in rat assessed as locomotor stimulation at 100 mg/kg, po; assay type: organism-based; parameters: dose 100 mg/kg, route oral; settings: in vivo; procedure, shortened: as §1
Rattus norvegicus [10] = assay: Memory enhancing effect in rat Scopolamine passive avoidance model assessed as reversal of Scopolamine-induced amnesia by measuring step-through latencies at 8 mg/kg, ip compound administered 30 mins before training and Scopolamine added 40 mins before training; assay type: functional, organism-based; parameters: dose 8 mg/kg
Procedure, shortened: (§5)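 Passive avoidance in rats: scopolamine hydrobromide 0.2 mg/kg sc 40 min before training; saline or compound ip 30 min before training. Retention test 24 h later, identical to training but without foot-shock or drug; latency to enter dark chamber recorded.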

Rattus norvegicus [11] = assay: Inhibition of total plasma cholinesterase in rat at >100 mg/kg, po measured 60 mins post dose; assay type: functional; procedure, shortened: as §3
Rattus norvegicus [12] = assay: Inhibition of total brain cholinesterase activity in rat at >100 mg/kg, po measured 30 to 180 mins post dose; assay type: functional; procedure, shortened: as §4
Rattus norvegicus [13] = assay: Memory enhancing effect in rat Scopolamine passive avoidance model assessed as reversal of Scopolamine-induced amnesia by measuring step-through latencies at 12 mg/kg, ip compound administered 30 mins before training and Scopolamine added 40 mins before training; assay type: functional, organism-based; parameters: dose 12 mg/kg; procedure, shortened: as §5
Rattus norvegicus [14] = assay: Inhibition of cholinesterase activity in rat assessed as reconstituted enzyme-mediated release of amphetamine in to plasma at 64 mg/kg, po measured 1 hr post dose; assay type: functional
Procedure, shortened: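 Rats dosed orally with test compound in saline; plasma collected 1 h post-dose and amphetamine content quantified by LC/MS/MS.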

Cholinesterase = Cholinesterase (Homo sapiens, UniProt P06276); assay: Inhibition of purified human plasma BuChE preincubated for 30 mins before DTNB substrate addition by spectrophotometric assay based Ellman's method
Chain of Cholinesterase (P06276 whole entry): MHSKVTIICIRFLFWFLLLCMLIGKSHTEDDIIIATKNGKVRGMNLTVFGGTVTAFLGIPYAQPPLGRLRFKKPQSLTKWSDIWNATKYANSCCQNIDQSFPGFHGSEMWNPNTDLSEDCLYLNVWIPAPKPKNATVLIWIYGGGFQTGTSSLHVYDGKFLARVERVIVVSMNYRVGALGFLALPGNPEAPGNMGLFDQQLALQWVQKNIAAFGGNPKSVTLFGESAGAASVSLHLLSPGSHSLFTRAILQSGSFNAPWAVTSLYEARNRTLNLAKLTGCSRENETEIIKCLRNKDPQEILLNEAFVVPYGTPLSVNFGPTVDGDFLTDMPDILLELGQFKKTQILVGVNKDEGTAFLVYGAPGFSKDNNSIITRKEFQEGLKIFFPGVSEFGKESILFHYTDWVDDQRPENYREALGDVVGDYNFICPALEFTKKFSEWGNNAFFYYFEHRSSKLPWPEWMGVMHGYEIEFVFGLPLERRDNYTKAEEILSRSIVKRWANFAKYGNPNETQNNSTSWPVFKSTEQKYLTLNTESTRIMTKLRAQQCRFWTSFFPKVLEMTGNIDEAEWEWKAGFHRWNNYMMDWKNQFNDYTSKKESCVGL
Procedure, shortened: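 Enzyme: human BuChE purified from serum. Modified Ellman assay. Inhibitor preincubated with enzyme 30 min at 25 °C in 10 mM Tris pH 8.0, then acetylthiocholine (0.3 mM) added; DTNB 0.33 mM final. At least five inhibitor levels plotted as Dixon plot; IC50 from x-intercept. Triplicates, two or three independent experiments.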

Rattus norvegicus [15] = assay: Inhibition of total brain cholinesterase activity in rat at 10 mg/kg, po measured 30 to 180 mins post dose; assay type: functional; procedure, shortened: as §4
[16] = Toxicity in po dosed rat assessed as maximum tolerated dose at which reversible and non-life threatening cholinergic effect observed; assay type: organism-based; settings: in vivo; procedure, shortened: as §1
Rattus norvegicus [17] = assay: Inhibition of total plasma cholinesterase in rat at 10 mg/kg, po measured 60 mins post dose; assay type: functional; settings: 1 h; procedure, shortened: as §3
Rattus norvegicus [18] = assay: Inhibition of total brain cholinesterase activity in rat at >64 mg/kg, po measured 30 to 180 mins post dose; assay type: functional; procedure, shortened: as §4
Rattus norvegicus [19] = assay: Inhibition of total plasma cholinesterase in rat at >64 mg/kg, po measured 60 mins post dose; assay type: functional; procedure, shortened: as §3

Compound: CCN(C)C(=O)Oc1cccc([C@H](C)N(C)C)c1 [RIVASTIGMINE]
- Activity (Rattus norvegicus [1]): Toxic
- Activity (Rattus norvegicus [2]): Toxic
- inhibition in vivo at 5 mg/kg (Rattus norvegicus [3]): 39%
- T1/2 [4]: > 24 h
- Activity (Rattus norvegicus [5]): Toxic
- inhibition in vivo at 5 mg/kg (Rattus norvegicus [6]): 56%

Compound: C[C@H](Cc1ccccc1)NC(=O)Oc1cccc([C@H](C)N(C)C)c1
- inhibition in vivo at 32 mg/kg (Rattus norvegicus [7]): 26%
- Ratio IC50 (Homo sapiens): 1
- inhibition in vivo at 32 mg/kg (Rattus norvegicus [8]): 25%
- T1/2 [4]: 12 h

Compound: C[C@@H](Cc1ccccc1)NC(=O)Oc1cccc([C@H](C)N(C)C)c1.Cl
- Activity (Rattus norvegicus [9]): Non-toxic
- inhibition (Rattus norvegicus [10]): Active
- Ratio IC50 (Homo sapiens): 14
- inhibition (INH) (Rattus norvegicus [11]): 59%
- inhibition (INH) (Rattus norvegicus [12]): 72%
- inhibition (Rattus norvegicus [13]): Active
- T1/2 [4]: 1.2 h
- Activity (Rattus norvegicus [14]): 17 ng/mL

Compound: C[C@H](Cc1ccccc1)N(C)C(=O)Oc1cccc([C@H](C)N(C)C)c1.Cl
- pIC50 (Cholinesterase): 4.61
- inhibition in vivo at 10 mg/kg (Rattus norvegicus [15]): 64%
- T1/2 [4]: > 24 h
- MTD [16]: 10 mg/kg
- inhibition in vivo at 10 mg/kg (Rattus norvegicus [17]): 45%

Compound: C[C@@H](c1cccc(OC(=O)N(C)[C@@H](C)Cc2ccccc2)c1)N(C)C.Cl
- inhibition (INH) (Rattus norvegicus [18]): 50%
- inhibition (INH) (Rattus norvegicus [19]): 50%
- T1/2 [4]: > 24 h
